# ChEMBL document CHEMBL2311431, “Synthesis and biological evaluation of some 5-arylidene-2-(1,3-thiazol-2-ylimino)-1,3-thiazolidin-4-ones as dual anti-inflammatory/antimicrobial agents” (Bioorg Med Chem, 2013)
# The source made the active and inactive calls. The rule behind the calls is not given here.
# Assays:
# Mus musculus [1] = assay: Acute toxicity in AKR mouse up to 0.5 mmol/kg, ip; assay type: organism-based; conditions: in vivo
# Aspergillus flavus [2] = assay: Antifungal activity against Aspergillus flavus ATCC 9643 after 72 hrs by serial dilution technique; assay type: functional; conditions: ATCC 9643, 72 h
# Summary of the method: (§1)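 Serial dilution in malt broth; compounds from 1 mg/ml stocks in 5% DMSO; 72 h at 28 °C. MIC is the lowest concentration with no visible growth under a binocular microscope. Run in duplicate, repeated three times.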
# Penicillium ochrochloron [3] = assay: Fungicidal activity against Penicillium ochrochloron ATCC 9112 after 72 hrs by serial subcultivation method; assay type: functional; conditions: ATCC 9112, 72 h
# Listeria monocytogenes [4] = assay: Bactericidal activity against Listeria monocytogenes NCTC 7973 after 72 hrs by serial subcultivation method; assay type: functional; conditions: NCTC 7973, 72 h
# Talaromyces funiculosus [5] = assay: Antifungal activity against Penicillium funiculosum ATCC 36839 after 72 hrs by serial dilution technique; assay type: functional; conditions: ATCC 36839, 72 h; summary of the method: as §1
# Aspergillus fumigatus [6] = assay: Antifungal activity against Aspergillus fumigatus after 72 hrs by serial dilution technique; assay type: functional; summary of the method: as §1
# Escherichia coli [7] = assay: Antibacterial activity against Escherichia coli ATCC 35210 after 24 hr by microdilution test; assay type: functional; conditions: ATCC 35210, 24 h
# Summary of the method: (§2)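 Broth microdilution in LB medium, about 1.0×10^4 cfu per well; compounds from 1 mg/ml stocks in 5% DMSO. Incubated 24 h. MIC is the lowest concentration with no visible growth under a binocular microscope. Run in duplicate, repeated three times.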
# [8] = Inhibition of soybean lipoxygenase assessed as inhibition of sodium linolate conversion to 13-hydroperoxylinoleic acid after 4 mins by spectrophotometry; parameters: species or system Glycine max
# Staphylococcus aureus [9] = assay: Bactericidal activity against Staphylococcus aureus ATCC 6538 after 72 hrs by serial subcultivation method; assay type: functional; conditions: ATCC 6538, 72 h
# Micrococcus flavus [10] = assay: Antibacterial activity against Micrococcus flavus ATCC 10240 after 24 hr by microdilution test; assay type: functional; conditions: ATCC 10240, 24 h; summary of the method: as §2
# Staphylococcus aureus [11] = assay: Antibacterial activity against Staphylococcus aureus ATCC 6538 after 24 hr by microdilution test; assay type: functional; conditions: ATCC 6538, 24 h; summary of the method: as §2
# Pseudomonas aeruginosa [12] = assay: Bactericidal activity against Pseudomonas aeruginosa ATCC 27853 after 72 hrs by serial subcultivation method; assay type: functional; conditions: ATCC 27853, 72 h
# Bacillus cereus [13] = assay: Antibacterial activity against Bacillus cereus clinical isolate after 24 hr by microdilution test; assay type: functional; summary of the method: as §2
# Trichoderma viride [14] = assay: Antifungal activity against Trichoderma viride IAM 5061 after 72 hrs by serial dilution technique; assay type: functional; conditions: IAM 5061, 72 h; summary of the method: as §1
# Penicillium ochrochloron [15] = assay: Antifungal activity against Penicillium ochrochloron ATCC 9112 after 72 hrs by serial dilution technique; assay type: functional; conditions: ATCC 9112, 72 h; summary of the method: as §1
# Aspergillus niger [16] = assay: Fungicidal activity against Aspergillus niger ATCC 6275 after 72 hrs by serial subcultivation method; assay type: functional; conditions: ATCC 6275, 72 h
# Pseudomonas aeruginosa [17] = assay: Antibacterial activity against Pseudomonas aeruginosa ATCC 27853 after 24 hr by microdilution test; assay type: functional; conditions: ATCC 27853, 24 h; summary of the method: as §2
# [18] = target: T1, Prostaglandin G/H synthase 1 (Ovis aries) (UniProt P05979); assay: Inhibition of ovine COX1 assessed as inhibition of PGF2a production by enzyme immunoassay; parameters: concentration or dose not given beside the values
# T1 sequence (whole entry): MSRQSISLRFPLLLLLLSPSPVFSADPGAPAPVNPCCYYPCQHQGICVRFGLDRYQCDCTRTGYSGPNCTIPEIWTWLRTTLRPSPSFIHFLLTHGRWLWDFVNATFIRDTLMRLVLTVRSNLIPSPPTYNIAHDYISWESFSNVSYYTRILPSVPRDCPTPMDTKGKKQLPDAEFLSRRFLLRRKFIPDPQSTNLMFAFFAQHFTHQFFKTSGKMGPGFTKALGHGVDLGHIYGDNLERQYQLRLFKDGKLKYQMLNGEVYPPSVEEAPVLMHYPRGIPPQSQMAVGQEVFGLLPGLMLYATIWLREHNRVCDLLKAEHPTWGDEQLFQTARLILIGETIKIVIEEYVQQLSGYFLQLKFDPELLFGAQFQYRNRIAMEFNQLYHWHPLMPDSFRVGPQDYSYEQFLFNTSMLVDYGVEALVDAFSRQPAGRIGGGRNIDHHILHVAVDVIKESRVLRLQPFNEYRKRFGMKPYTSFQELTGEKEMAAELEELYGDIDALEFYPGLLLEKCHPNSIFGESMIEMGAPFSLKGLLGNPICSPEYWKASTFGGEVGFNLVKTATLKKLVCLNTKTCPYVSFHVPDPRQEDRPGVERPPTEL
# Summary of the method: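 Ovine COX-1 from a commercial screening kit, tested with 0.1 µM arachidonic acid, which is below the saturating level. COX-derived PGH2 is reduced by SnCl2 to PGF2a, quantified by enzyme immunoassay with a broad prostaglandin antibody. At least triplicate.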
# Trichoderma viride [19] = assay: Fungicidal activity against Trichoderma viride IAM 5061 after 72 hrs by serial subcultivation method; assay type: functional; conditions: IAM 5061, 72 h
# Listeria monocytogenes [20] = assay: Antibacterial activity against Listeria monocytogenes NCTC 7973 after 24 hr by microdilution test; assay type: functional; conditions: NCTC 7973, 24 h; summary of the method: as §2
# Talaromyces funiculosus [21] = assay: Fungicidal activity against Penicillium funiculosum ATCC 36839 after 72 hrs by serial subcultivation method; assay type: functional; conditions: ATCC 36839, 72 h
# Aspergillus niger [22] = assay: Antifungal activity against Aspergillus niger ATCC 6275 after 72 hrs by serial dilution technique; assay type: functional; conditions: ATCC 6275, 72 h; summary of the method: as §1
# Escherichia coli [23] = assay: Bactericidal activity against Escherichia coli ATCC 35210 after 72 hrs by serial subcultivation method; assay type: functional; conditions: ATCC 35210, 72 h
# Aspergillus fumigatus [24] = assay: Fungicidal activity against Aspergillus fumigatus after 72 hrs by serial subcultivation method; assay type: functional
# Mus musculus [25] = assay: Antiinflammatory activity in AKR mouse assessed as inhibition of carrageenan-induced paw edema at 0.01 mmol/kg, ip measured after 3.5 hrs of carrageenan-challenge; assay type: functional
# Summary of the method: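 AKR mice of both sexes (pregnant females excluded), 6-10 per group, fasted during the experiment. Edema induced by intradermal 0.05 mL of 2% carrageenin into the right hind paw. Compound given at 0.01 mmol/kg ip, suspended in water with Tween-80, at the same time as carrageenin.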
# Bacillus cereus [26] = assay: Bactericidal activity against Bacillus cereus clinical isolate after 72 hrs by serial subcultivation method; assay type: functional
# Aspergillus flavus [27] = assay: Fungicidal activity against Aspergillus flavus ATCC 9643 after 72 hrs by serial subcultivation method; assay type: functional; conditions: ATCC 9643, 72 h
# Micrococcus flavus [28] = assay: Bactericidal activity against Micrococcus flavus ATCC 10240 after 72 hrs by serial subcultivation method; assay type: functional; conditions: ATCC 10240, 72 h
Compound,MIC (Aspergillus flavus [2]) [µM],MFC (Penicillium ochrochloron [3]) [µM],MBC (Listeria monocytogenes [4]) [µM],MIC (Talaromyces funiculosus [5]) [µM],MIC (Aspergillus fumigatus [6]) [µM],MIC (Escherichia coli [7]) [µM],MBC (Staphylococcus aureus [9]) [µM],MIC (Micrococcus flavus [10]) [µM],MIC (Staphylococcus aureus [11]) [µM],MBC (Pseudomonas aeruginosa [12]) [µM],MIC (Bacillus cereus [13]) [µM],MIC (Trichoderma viride [14]) [µM],MIC (Penicillium ochrochloron [15]) [µM],MFC (Aspergillus niger [16]) [µM],MIC (Pseudomonas aeruginosa [17]) [µM],MFC (Trichoderma viride [19]) [µM],MIC (Listeria monocytogenes [20]) [µM],MFC (Talaromyces funiculosus [21]) [µM],MIC (Aspergillus niger [22]) [µM],MBC (Escherichia coli [23]) [µM],further results
COc1ccc(OC)c(/C=C2\S/C(=N/c3nccs3)NC2=O)c1,290,116,230,7.3,233,406,348,232,232,406,232,58,58,290,290,348,58,58,232,464,Activity (Mus musculus [1]): Non-toxic; IC50 ([8]; read-out: IC50): 52 µM; inhibition ([18]; concentration not given here): 85%; MFC (Aspergillus fumigatus [24]): 348 µM; inhibition in vivo at 10 µmol/kg (Mus musculus [25]): 26%; MBC (Bacillus cereus [26]): 348 µM; MFC (Aspergillus flavus [27]): 348 µM; MBC (Micrococcus flavus [28]): 290 µM
CN[C@@H]1[C@H](O[C@H]2[C@H](O[C@H]3[C@H](O)[C@@H](O)[C@H](N=C(N)N)[C@@H](O)[C@@H]3N=C(N)N)O[C@@H](C)[C@]2(O)C=O)O[C@@H](CO)[C@H](O)[C@H]1O [STREPTOMYCIN],,,516,,,172,344,86,172,344,43,,,,172,,258,,,344,MBC (Bacillus cereus [26]): 86 µM; MBC (Micrococcus flavus [28]): 172 µM
CC(Cc1ccc(O)c(O)c1)C(C)Cc1ccc(O)c(O)c1 (configuration not stated) [NORDIHYDROGUAIARETIC ACID],,,,,,,,,,,,,,,,,,,,,IC50 ([8]; read-out: IC50): 32 µM; inhibition [18]: inactive; inhibition (Mus musculus [25]): inactive
COc1ccc2cc([C@H](C)C(=O)O)ccc2c1 [NAPROXEN],,,,,,,,,,,,,,,,,,,,,IC50 [8]: Not Active; inhibition ([18]; concentration not given here): 46%; inhibition (Mus musculus [25]): inactive
COc1ccccc1/C=C1\S/C(=N/c2nccs2)NC1=O,23.6,31.5,63,15.8,15.8,31.5,63,31.5,31.5,63,31.5,15.8,15.8,31.5,31.5,31.5,31.5,31.5,15.8,63,Activity (Mus musculus [1]): Non-toxic; IC50 ([8]; read-out: IC50): 63 µM; inhibition ([18]; concentration not given here): 86%; MFC (Aspergillus fumigatus [24]): 31.5 µM; inhibition in vivo at 10 µmol/kg (Mus musculus [25]): 50%; MBC (Bacillus cereus [26]): 31.5 µM; MFC (Aspergillus flavus [27]): 31.5 µM; MBC (Micrococcus flavus [28]): 31.5 µM
CC1(C)S[C@@H]2[C@H](NC(=O)[C@H](N)c3ccccc3)C(=O)N2[C@H]1C(=O)O [AMPICILLIN],,,744,,,372,372,248,248,1240,248,,,,744,,372,,,492,MBC (Bacillus cereus [26]): 372 µM; MBC (Micrococcus flavus [28]): 372 µM
O=C1N/C(=N\c2nc(-c3ccccc3)cs2)S/C1=C\c1ccccc1,19,25.2,27,19,19,54,108,27,54,108,6.8,12.6,19,25.2,27,25.2,27,25.2,19,108,Activity (Mus musculus [1]): Non-toxic; IC50 ([8]; read-out: IC50): 66 µM; inhibition ([18]; concentration not given here): 67%; MFC (Aspergillus fumigatus [24]): 25.2 µM; inhibition in vivo at 10 µmol/kg (Mus musculus [25]): 59.3%; MBC (Bacillus cereus [26]): 27 µM; MFC (Aspergillus flavus [27]): 25.2 µM; MBC (Micrococcus flavus [28]): 27 µM
O=C1N/C(=N\c2nc(-c3ccccc3)cs2)S/C1=C\c1cccc(Cl)c1,19,25.2,50.4,19,19,25.2,50.4,25.2,25.2,50.4,25.2,12.6,19,25.2,25.2,25.2,25.2,25.2,19,50.4,Activity (Mus musculus [1]): Non-toxic; IC50 ([8]; read-out: IC50): 88 µM; inhibition ([18]; concentration not given here): 65%; MFC (Aspergillus fumigatus [24]): 25.2 µM; inhibition in vivo at 10 µmol/kg (Mus musculus [25]): 51%; MBC (Bacillus cereus [26]): 25.2 µM; MFC (Aspergillus flavus [27]): 25.2 µM; MBC (Micrococcus flavus [28]): 50.4 µM
c1ccc(-c2ccc(C(c3ccccc3)n3ccnc3)cc2)cc1 (configuration not stated) [BIFONAZOLE],480,640,,640,480,,,,,,,640,480,640,,800,,800,480,,MFC (Aspergillus fumigatus [24]): 640 µM; MFC (Aspergillus flavus [27]): 640 µM
COc1ccc2c(c1)c(CC(=O)O)c(C)n2C(=O)c1ccc(Cl)cc1 [INDOMETHACIN],,,,,,,,,,,,,,,,,,,,,IC50 [8]: Not Active; inhibition [18]: inactive
CC(=O)N1CCN(c2ccc(OCC3COC(Cn4ccnc4)(c4ccc(Cl)cc4Cl)O3)cc2)CC1 (configuration not stated) [KETOCONAZOLE],2850,3800,,380,380,,,,,,,4750,3800,950,,5700,,950,380,,MFC (Aspergillus fumigatus [24]): 950 µM; MFC (Aspergillus flavus [27]): 3800 µM
O=C1N/C(=N\c2nc(-c3ccccc3)cs2)S/C1=C\c1ccccc1Cl,17.6,23.4,25,17.6,17.6,50,100,25,50,100,25,11.7,11.7,23.4,50,23.4,25,23.4,17.6,100,MFC (Aspergillus fumigatus [24]): 23.4 µM; MBC (Bacillus cereus [26]): 25 µM; MFC (Aspergillus flavus [27]): 23.4 µM; MBC (Micrococcus flavus [28]): 25 µM
